Results: ChEMBL document CHEMBL5705905, “Pharmacological targeting of kinases MST1 and MST2 augments tissue repair and regeneration” (Sci Transl Med, 2016)
Calls of active or inactive are those of the source. The calls are words filed in the database; no cut-off is given here.

Experiments:
[1] = tested on: Tyrosine-protein kinase ABL1 (Homo sapiens), P00519 [M351T]; experiment: Inhibition of phosphorylated ABL1 M351T mutant (unknown origin) assessed as remaining activity at 1 uM by Kinome scan method relative to control
Aurora kinase B = Aurora kinase B (Homo sapiens, UniProt Q96GD4); experiment: Inhibition of AURKB (unknown origin) assessed as remaining activity at 1 uM by Kinome scan method relative to control
Aurora kinase B, sequence (Q96GD4 whole entry): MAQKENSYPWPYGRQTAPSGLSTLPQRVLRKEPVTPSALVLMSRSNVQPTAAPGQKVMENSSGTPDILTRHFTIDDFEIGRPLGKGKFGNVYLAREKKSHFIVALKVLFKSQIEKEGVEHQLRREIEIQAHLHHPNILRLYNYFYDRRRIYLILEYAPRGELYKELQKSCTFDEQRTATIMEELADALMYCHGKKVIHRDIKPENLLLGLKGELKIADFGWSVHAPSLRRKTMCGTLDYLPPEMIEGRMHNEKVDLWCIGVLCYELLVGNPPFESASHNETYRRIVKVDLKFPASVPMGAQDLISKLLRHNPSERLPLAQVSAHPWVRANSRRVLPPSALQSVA
In short: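 Active-site-dependent competition-binding (KINOMEscan) panel of 468 kinases, test compound at 1 μM (from a 10 mM DMSO stock). Read-out is ctrl% = (test signal − positive control signal)/(negative control signal − positive control signal) × 100. DMSO is the negative control (100%) and a control compound is the positive control (0%). Lower ctrl% means tighter binding.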

[2] = molecular target: Cyclin-dependent kinase-like 5 (Homo sapiens) (UniProt O76039); experiment: Inhibition of CDKL5 (unknown origin) assessed as remaining activity at 1 uM by Kinome scan method relative to control
Cyclin-dependent kinase-like 5 (Homo sapiens), sequence (O76039 whole entry): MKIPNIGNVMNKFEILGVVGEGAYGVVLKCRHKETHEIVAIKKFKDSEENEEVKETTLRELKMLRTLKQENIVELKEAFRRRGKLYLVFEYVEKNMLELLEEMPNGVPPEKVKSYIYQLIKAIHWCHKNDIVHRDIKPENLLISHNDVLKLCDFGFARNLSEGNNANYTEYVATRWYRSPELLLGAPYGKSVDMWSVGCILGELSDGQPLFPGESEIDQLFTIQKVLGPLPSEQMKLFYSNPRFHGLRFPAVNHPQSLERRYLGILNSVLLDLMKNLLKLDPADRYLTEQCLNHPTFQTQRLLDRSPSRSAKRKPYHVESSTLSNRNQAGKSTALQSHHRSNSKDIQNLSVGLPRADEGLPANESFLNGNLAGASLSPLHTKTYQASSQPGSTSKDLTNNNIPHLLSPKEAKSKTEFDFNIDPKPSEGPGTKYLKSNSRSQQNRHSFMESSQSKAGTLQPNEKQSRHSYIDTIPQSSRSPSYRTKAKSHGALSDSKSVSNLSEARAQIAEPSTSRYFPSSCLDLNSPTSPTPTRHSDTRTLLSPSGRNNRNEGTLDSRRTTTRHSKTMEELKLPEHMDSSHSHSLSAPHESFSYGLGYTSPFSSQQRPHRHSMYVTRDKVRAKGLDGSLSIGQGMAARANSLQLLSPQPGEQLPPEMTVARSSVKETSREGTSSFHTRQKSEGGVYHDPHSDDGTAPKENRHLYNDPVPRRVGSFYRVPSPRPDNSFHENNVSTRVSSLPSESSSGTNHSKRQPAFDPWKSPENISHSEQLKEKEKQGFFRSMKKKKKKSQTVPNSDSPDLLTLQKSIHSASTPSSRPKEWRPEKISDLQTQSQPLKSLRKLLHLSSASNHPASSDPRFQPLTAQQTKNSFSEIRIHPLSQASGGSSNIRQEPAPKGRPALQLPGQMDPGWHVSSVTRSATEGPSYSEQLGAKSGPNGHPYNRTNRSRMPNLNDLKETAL
In short: (§1)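 Active-site-dependent competition-binding profiling (KINOMEscan) at 1 μM against a 468-kinase panel; compound supplied from a 10 mM DMSO stock. Read-out is ctrl% = (test signal − positive control signal)/(negative control signal − positive control signal) × 100. DMSO is the negative control (100%) and a control compound the positive control (0%). Lower ctrl% means tighter binding.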

[3] = molecular target: Dual specificity protein kinase CLK1 (Homo sapiens) (UniProt P49759); experiment: Inhibition of CLK1 (unknown origin) assessed as remaining activity at 1 uM by Kinome scan method relative to control; in short: as §1
Dual specificity protein kinase CLK1 (Homo sapiens), sequence (P49759 whole entry, looked up): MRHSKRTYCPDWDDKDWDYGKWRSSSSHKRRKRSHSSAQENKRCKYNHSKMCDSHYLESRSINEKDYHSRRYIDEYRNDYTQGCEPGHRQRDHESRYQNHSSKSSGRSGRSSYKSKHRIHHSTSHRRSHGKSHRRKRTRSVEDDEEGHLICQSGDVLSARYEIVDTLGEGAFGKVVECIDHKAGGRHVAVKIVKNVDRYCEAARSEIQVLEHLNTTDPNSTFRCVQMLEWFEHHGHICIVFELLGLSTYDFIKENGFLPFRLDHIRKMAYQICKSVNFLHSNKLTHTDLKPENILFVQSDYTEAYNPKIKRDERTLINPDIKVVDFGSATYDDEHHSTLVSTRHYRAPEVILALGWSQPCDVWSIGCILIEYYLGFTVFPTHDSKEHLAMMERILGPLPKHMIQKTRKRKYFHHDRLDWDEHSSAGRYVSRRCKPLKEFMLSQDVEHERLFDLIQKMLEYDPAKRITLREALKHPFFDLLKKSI

[4] = molecular target: Dual specificity protein kinase CLK3 (Homo sapiens) (UniProt P49761); experiment: Inhibition of CLK3 (unknown origin) assessed as remaining activity at 1 uM by Kinome scan method relative to control; in short: as §1
Dual specificity protein kinase CLK3 (Homo sapiens), sequence (P49761 whole entry, looked up): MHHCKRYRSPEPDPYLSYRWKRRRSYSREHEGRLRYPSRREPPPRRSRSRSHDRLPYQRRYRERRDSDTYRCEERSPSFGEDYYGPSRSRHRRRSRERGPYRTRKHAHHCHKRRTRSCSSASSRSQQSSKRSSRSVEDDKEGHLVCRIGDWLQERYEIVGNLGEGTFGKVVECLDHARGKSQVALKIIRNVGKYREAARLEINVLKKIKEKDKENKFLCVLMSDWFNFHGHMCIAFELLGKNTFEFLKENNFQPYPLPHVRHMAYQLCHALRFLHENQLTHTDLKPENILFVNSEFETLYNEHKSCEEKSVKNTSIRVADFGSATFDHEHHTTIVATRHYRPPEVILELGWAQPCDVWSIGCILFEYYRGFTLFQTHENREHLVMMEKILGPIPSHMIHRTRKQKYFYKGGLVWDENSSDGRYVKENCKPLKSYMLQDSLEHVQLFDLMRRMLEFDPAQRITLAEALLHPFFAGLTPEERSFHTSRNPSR

[5] = molecular target: Epidermal growth factor receptor (Homo sapiens) (UniProt P00533); experiment: Inhibition of EGFR (unknown origin) assessed as remaining activity at 1 uM by Kinome scan method relative to control
[6] = molecular target: Ephrin type-A receptor 6 (Homo sapiens) (UniProt Q9UF33); experiment: Inhibition of EPHA6 (unknown origin) assessed as remaining activity at 1 uM by Kinome scan method relative to control
[7] = molecular target: Mitogen-activated protein kinase 4 (Homo sapiens) (UniProt P31152); experiment: Inhibition of ERK4 (unknown origin) assessed as remaining activity at 1 uM by Kinome scan method relative to control
[8] = tested on: Fibroblast growth factor receptor 3 (Homo sapiens), P22607 [G697C]; experiment: Inhibition of FGFR3 G697C mutant (unknown origin) assessed as remaining activity at 1 uM by Kinome scan method relative to control
[9] = molecular target: Rhodopsin kinase GRK1 (Homo sapiens) (UniProt Q15835); experiment: Inhibition of GRK1 (unknown origin) assessed as remaining activity at 1 uM by Kinome scan method relative to control
[10] = molecular target: Homeodomain-interacting protein kinase 1 (Homo sapiens) (UniProt Q86Z02); experiment: Inhibition of HIPK1 (unknown origin) assessed as remaining activity at 1 uM by Kinome scan method relative to control
[11] = molecular target: Serine/threonine-protein kinase ICK (Homo sapiens) (UniProt Q9UPZ9); experiment: Inhibition of ICK (unknown origin) assessed as remaining activity at 1 uM by Kinome scan method relative to control
Serine/threonine-protein kinase ICK (Homo sapiens), sequence (Q9UPZ9 whole entry): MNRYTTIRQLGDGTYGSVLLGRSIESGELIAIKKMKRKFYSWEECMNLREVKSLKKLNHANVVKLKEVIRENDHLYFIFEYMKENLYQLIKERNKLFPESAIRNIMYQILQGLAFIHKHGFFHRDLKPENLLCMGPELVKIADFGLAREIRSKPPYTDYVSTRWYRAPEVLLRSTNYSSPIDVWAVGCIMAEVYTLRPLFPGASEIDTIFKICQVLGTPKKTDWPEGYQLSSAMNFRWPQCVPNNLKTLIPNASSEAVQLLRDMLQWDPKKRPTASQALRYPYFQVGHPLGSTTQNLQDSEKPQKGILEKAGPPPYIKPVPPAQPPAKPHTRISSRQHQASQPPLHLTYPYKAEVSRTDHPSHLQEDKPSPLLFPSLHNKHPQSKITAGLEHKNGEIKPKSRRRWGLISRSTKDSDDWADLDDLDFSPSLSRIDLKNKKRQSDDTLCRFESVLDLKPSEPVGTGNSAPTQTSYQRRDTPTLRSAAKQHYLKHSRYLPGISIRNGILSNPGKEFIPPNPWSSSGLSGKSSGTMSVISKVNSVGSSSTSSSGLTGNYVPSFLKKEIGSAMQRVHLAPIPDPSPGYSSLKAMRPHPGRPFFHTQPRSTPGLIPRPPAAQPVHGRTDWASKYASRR

[12] = molecular target: Inhibitor of nuclear factor kappa-B kinase subunit beta (Homo sapiens) (UniProt O14920); experiment: Inhibition of IKK-beta (unknown origin) assessed as remaining activity at 1 uM by Kinome scan method relative to control
[13] = molecular target: Mast/stem cell growth factor receptor Kit (Homo sapiens) (UniProt P10721); experiment: Inhibition of KIT-autoinhibited (unknown origin) assessed as remaining activity at 1 uM by Kinome scan method relative to control
Mast/stem cell growth factor receptor Kit (Homo sapiens), sequence (P10721 whole entry): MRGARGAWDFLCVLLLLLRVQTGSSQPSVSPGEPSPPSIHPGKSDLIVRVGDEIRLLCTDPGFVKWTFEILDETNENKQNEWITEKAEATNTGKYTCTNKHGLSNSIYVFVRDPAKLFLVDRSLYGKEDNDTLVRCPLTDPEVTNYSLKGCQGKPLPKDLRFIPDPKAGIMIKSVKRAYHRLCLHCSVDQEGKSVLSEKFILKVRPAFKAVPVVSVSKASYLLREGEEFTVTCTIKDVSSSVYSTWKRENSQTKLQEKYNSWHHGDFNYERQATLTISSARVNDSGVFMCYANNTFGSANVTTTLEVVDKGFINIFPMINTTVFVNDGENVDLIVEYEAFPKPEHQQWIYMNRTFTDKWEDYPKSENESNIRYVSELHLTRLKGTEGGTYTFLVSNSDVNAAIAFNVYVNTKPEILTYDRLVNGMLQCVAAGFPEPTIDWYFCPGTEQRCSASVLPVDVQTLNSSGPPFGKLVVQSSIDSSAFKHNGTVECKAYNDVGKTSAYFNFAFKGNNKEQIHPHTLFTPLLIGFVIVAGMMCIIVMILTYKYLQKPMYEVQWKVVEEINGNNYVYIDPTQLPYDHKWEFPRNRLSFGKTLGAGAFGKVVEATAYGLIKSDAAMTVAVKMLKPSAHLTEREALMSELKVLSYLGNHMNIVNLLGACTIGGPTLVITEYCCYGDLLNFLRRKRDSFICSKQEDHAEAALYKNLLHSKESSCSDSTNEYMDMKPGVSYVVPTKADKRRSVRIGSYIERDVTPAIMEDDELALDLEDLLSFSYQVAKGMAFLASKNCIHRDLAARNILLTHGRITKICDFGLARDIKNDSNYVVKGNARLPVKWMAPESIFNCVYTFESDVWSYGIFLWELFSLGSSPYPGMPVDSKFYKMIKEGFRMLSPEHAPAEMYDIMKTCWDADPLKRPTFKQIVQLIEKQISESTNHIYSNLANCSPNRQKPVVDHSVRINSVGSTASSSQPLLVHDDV

[14] = molecular target: Tyrosine-protein kinase Lck (Homo sapiens) (UniProt P06239); experiment: Inhibition of LCK (unknown origin) assessed as remaining activity at 1 uM by Kinome scan method relative to control
[15] = molecular target: Dual specificity mitogen-activated protein kinase kinase 3 (Homo sapiens) (UniProt P46734); experiment: Inhibition of MEK3 (unknown origin) assessed as remaining activity at 1 uM by Kinome scan method relative to control
[16] = molecular target: Macrophage-stimulating protein receptor (Homo sapiens) (UniProt Q04912); experiment: Inhibition of MST1R (unknown origin) assessed as remaining activity at 1 uM by Kinome scan method relative to control
[17] = tested on: Phosphatidylinositol 4,5-bisphosphate 3-kinase catalytic subunit alpha isoform (Homo sapiens), P42336 [Q546K]; experiment: Inhibition of PIK3CA Q546K mutant (unknown origin) assessed as remaining activity at 1 uM by Kinome scan method relative to control
Phosphatidylinositol 4,5-bisphosphate 3-kinase catalytic subunit alpha isoform (Homo sapiens), P42336 [Q546K], sequence (P42336 whole entry Q546K, canonical isoform): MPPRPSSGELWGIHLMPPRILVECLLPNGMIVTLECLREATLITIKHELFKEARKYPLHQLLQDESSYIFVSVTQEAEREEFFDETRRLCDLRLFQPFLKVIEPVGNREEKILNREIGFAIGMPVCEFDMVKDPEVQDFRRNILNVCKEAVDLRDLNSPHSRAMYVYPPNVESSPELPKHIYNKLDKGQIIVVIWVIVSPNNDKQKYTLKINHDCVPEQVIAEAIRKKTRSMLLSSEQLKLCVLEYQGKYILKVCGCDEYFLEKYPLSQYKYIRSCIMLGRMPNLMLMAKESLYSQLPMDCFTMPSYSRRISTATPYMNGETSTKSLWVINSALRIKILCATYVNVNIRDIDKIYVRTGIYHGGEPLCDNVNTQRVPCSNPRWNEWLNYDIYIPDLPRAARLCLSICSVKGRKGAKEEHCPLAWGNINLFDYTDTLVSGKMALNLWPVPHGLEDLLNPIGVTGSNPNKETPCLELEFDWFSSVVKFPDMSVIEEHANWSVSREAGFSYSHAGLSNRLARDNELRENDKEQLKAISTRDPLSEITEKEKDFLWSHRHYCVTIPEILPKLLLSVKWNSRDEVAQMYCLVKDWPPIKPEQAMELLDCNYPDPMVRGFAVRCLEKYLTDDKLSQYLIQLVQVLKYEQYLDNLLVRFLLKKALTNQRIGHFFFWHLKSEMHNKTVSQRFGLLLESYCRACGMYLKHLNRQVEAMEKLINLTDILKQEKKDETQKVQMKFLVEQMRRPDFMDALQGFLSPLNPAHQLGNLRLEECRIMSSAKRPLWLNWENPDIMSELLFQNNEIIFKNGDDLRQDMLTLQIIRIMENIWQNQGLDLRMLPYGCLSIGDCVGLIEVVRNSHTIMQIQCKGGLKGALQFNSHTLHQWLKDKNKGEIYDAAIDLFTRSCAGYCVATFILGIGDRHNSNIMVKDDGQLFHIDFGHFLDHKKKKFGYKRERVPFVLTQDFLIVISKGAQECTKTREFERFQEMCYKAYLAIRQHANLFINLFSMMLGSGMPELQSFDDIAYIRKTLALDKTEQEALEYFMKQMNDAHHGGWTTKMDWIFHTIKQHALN

[18] = molecular target: Serine/threonine-protein kinase pim-1 (Homo sapiens) (UniProt P11309); experiment: Inhibition of PIM1 (unknown origin) assessed as remaining activity at 1 uM by Kinome scan method relative to control
[19] = molecular target: Protein kinase C theta type (Homo sapiens) (UniProt Q04759); experiment: Inhibition of PRKCQ (unknown origin) assessed as remaining activity at 1 uM by Kinome scan method relative to control
[20] = molecular target: Serine/threonine-protein kinase RIO1 (Homo sapiens) (UniProt Q9BRS2); experiment: Inhibition of RIOK1 (unknown origin) assessed as remaining activity at 1 uM by Kinome scan method relative to control
[21] = molecular target: Serine/threonine-protein kinase SBK1 (Homo sapiens) (UniProt Q52WX2); experiment: Inhibition of SBK1 (unknown origin) assessed as remaining activity at 1 uM by Kinome scan method relative to control
[22] = molecular target: Tyrosine-protein kinase SYK (Homo sapiens) (UniProt P43405); experiment: Inhibition of SYK (unknown origin) assessed as remaining activity at 1 uM by Kinome scan method relative to control
[23] = molecular target: Tyrosine-protein kinase Tec (Homo sapiens) (UniProt P42680); experiment: Inhibition of TEC (unknown origin) assessed as remaining activity at 1 uM by Kinome scan method relative to control
[24] = molecular target: Tyrosine-protein kinase receptor TYRO3 (Homo sapiens) (UniProt Q06418); experiment: Inhibition of TYRO3 (unknown origin) assessed as remaining activity at 1 uM by Kinome scan method relative to control
[25] = Acute toxicity in wild-type mouse assessed as increase in Ki67-positive cells at 1 mg/kg,ip administrated twice daily for 1 to 7 days by Ki67 staining; format: organism-based, Liver; conditions: in vivo, time 1-7 day
In short: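 Wild-type mice were dosed once a day before two-thirds partial hepatectomy, then given vehicle or 1 mg/kg i.p. twice per day. Ki67-positive cells were counted in liver sections over postoperative days 1 to 7, n = 5; means ± SD, Student's t test.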

Mus musculus [26] = experiment: Protection against human hepatocyte transplanted FRG mouse assessed as increase in human albumin level at 1 mg/kg, ip administrated once a day and measured within 6 weeks; format: functional, organism-based; conditions: Liver
Mus musculus [27] = experiment: Protection against APAP induced liver injury in mouse assessed as decrease in ALT level at 1 mg/kg, ip administered at 2.5 hrs; format: functional, organism-based; conditions: Serum
Mus musculus [28] = experiment: Protection against duct ligation-induced mouse assessed as low level in collagen deposition at 1 mg/kg, ip administration daily for 10 days by Sirius Red staining; format: functional, organism-based; conditions: Liver, time 10.0 day

Work on `CN1C(=O)c2sccc2N(C)c2nc(Nc3ccc(S(N)(=O)=O)cc3)ncc21` yielded an Activity [1] of 5.5%, an Activity (Aurora kinase B) of 3.4% and an Activity [2] of 85%. It also gave an Activity [3] of 72%, an Activity [4] of 85% and an Activity [5] of 100%. The Activity [6] was 99%, the Activity [7] was 80% and the Activity [8] was 95%. It also gave an Activity [9] of 94%, an Activity [10] of 91% and an Activity [11] of 62%. The Activity [12] was 100%, the Activity [13] was 100% and the Activity [14] was 100%. For the same molecule, the Activity [15] was 66%, the Activity [16] was 96% and the Activity [17] was 50%. For the same molecule, the Activity [18] was 100%, the Activity [19] was 99% and the Activity [20] was 86%. The Activity [21] was 42%, the Activity [22] was 90% and the Activity [23] was 100%. For the same molecule, the Activity [24] was 100%, the Activity [25] was “Non-Toxic” and the Activity (Mus musculus [26]) was “Active”. The Activity (Mus musculus [27]) was “Active” and the Activity (Mus musculus [28]) was “Active”.
